In the EternaBench riboswitch data:

System: MS2 coat protein
Assay: apparent Kd, MS2 coat protein; higher = weaker binding; RNA-MaP array; FMN 200 µM where present
Outline: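 Binding was read on Illumina sequencing-chip clusters where stalled E. coli RNA polymerase had transcribed each design. A titration of SNAP-549-labelled MS2 coat protein began at 0.7 or 1.5 nM and doubled to 3 µM, once without ligand and once with constant ligand, in 100 mM Tris-HCl pH 7.5, 80 mM KCl, 4 mM MgCl2, BSA, DTT, yeast tRNA and Tween-20. The apparent Kd is the median of filtered per-cluster binding-curve fits, based on green signal normalised to red-channel RNA signal and control-cluster median Fmax.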

[1] = designed as: ON switch for flavin mononucleotide, no ligand
[2] = ligand present: flavin mononucleotide, designed as: ON switch for flavin mononucleotide
[3] = designed as: OFF switch for flavin mononucleotide, no ligand
[4] = ligand present: flavin mononucleotide, designed as: OFF switch for flavin mononucleotide

| Sequence | apparent Kd [1] | apparent Kd [2] | apparent Kd [3] | apparent Kd [4] |
| --- | --- | --- | --- | --- |
| UGCGAACAGGCUAACAUGAGGAUCACCCAUGUGGACUCAUGGUAGGAUAUCGGGAAGGAGGAAACCGAGAAGGGCCGGUGAGCC | 848 nM | 372 nM | – | – |
| GCAGCACUCAUUAACAUGAGGAUCACCCAUGUCAAAAGACAUGAGGAUAUGCAUCUGAAGAAGAUGCAGAAGGCAUUGUGCUGC | 555 nM | 25.6 nM | – | – |
| GGAGCCGGCACUGAGGAUAUUCAUAUUAAAACAUGAGGAUCACCCAUGUAGGCCAGAAGGCCUUGGGAGAAGGCGGGUCGGCCCG | 531 nM | 35.3 nM | – | – |
| ACAUGAGGAUCACCCAUGUGACCACAAUGGCUGAUAUAGAAACAGGAUAUUCGUGAAUAUCUAACGAAGAAGGGUUAUGACUGG | – | – | 77.8 nM | 85 nM |
| AGAUAGUGGUGAGGAUAUCAGAAUAGAAAGAAAUGAGAAGGCGCACAUGAGGAUCACCCAUGUGAGGUCUUGAGACUACAUGGU | – | – | 20 nM | 22.1 nM |
| CACAAGAAAGUCGAAGGUUGAAGUAGAAGGACAACAACAUGACAUGAGGAUCACCCAUGUGCCAUGUAGGAUAUGCUUUAAUCG | – | – | 9.14 nM | 8.28 nM |
| AUGUUAGGAGGAUAUCGAUUUCAGGACAUGAGGAUCACCCAUGUACUAAAAGUCGUGGUUCGAGAAGGCCUAACUU | – | – | 17.5 nM | 23.5 nM |
| CAGCCCUGAGGAUAUCCCUACUUGUACAUGAGGAUCACCCAUGUUCUCCUCCGGGCUUCGGGAGAAGGCAGGUCUC | – | – | 15.9 nM | 15.5 nM |
| GGUAAGAUGCAGAAGGUGUUAGCUAGAGCUACGACAUGAGGAUCACCCAUGUACUAGAAACAGUACAAGGAUAUGCAUCUUACG | 19.1 nM | 6.5 nM | – | – |
| UUACCUCAUGAGAAGGACAUGAGGAUCACCCAUGUAGGAUAUCGUGGAAGACUGGUAUUGAAUCUUCGGAUUCAAUACCUGUCU | 317 nM | 15.7 nM | – | – |
| CACGUCCUCACAGGAUAUGCUGGACUUUGUCCAGCAGAAGGGUGAAACAUGAGGAUCACCCAUGUUAGGACGUGUAUAUUUAAU | 86.7 nM | 625 nM | – | – |
| AAUAACAGAGGAUAUACUAUUUUAUGUGUUUGUUGUUUUAAACAUGAGGAUCACCCAUGUAGAAGGCUGAGUAA | – | – | 24.3 nM | 30.4 nM |
| ACUAUACGAGGAUAUGCUGUCAGUACUCAGAGGUUAAUGUGACAUGAGGAUCACCCAUGUAGAAGGCGUUUACU | – | – | 34.2 nM | 23.8 nM |
| GUUUUAUAAGAGAAGGAGGACUUCAUGAGGAUCACCCAUGUGUUAGUACUUAGGAUAUUUGAUAACAUGAGGAUCACCCAUGUC | 27.6 nM | 27.7 nM | – | – |
| GAAAAACAUGAGGAUCACCCAUGUAAAAAAAUGGGAGGAUAUACAAAGACGAAAGUCAAAGUAGAAGGCCUGAAAG | 54.9 nM | 20.7 nM | – | – |
| UUCAUCGAUGAAGGAUAUCUAUGUCCAACAUGAGGAUCACCCAUGUUGAGGAUUACCUAUGUGUAGGAGAAGGUCAAUAUAACU | 7.02 nM | 6.28 nM | – | – |
| CCGGAAUAGCAGGAUAUAGGAGUCGAUAGACACCUAGAAGGGCUGACAUGAGGAUCACCCAUGUGUCCUACCGG | – | – | 81.2 nM | 50.8 nM |
| GGUGGACAUGAGGAUCACCCAUGUGAGGAUAUCGGCUGGCUAGCGGCGGACGGCUGCUCGAGAAGGCGCAUUGU | – | – | 90.6 nM | 137 nM |

| Sequence | apparent Kd [1] | apparent Kd [2] | apparent Kd [3] | apparent Kd [4] |
| --- | --- | --- | --- | --- |
| CUCAGCUCGUGAGGAUAUACAACACUGCUUCGGCAGUGUAUUAAGAUCACAUGAGGAUCACCCAUGUAGAAGGCACGAGCUGAU | – | – | 14.3 nM | 246 nM |
| UCUGAUUGGUGAGGAUAUACAUAAUUUAUGACUGUAGAAGGCACAAACCUCAAGACAUGAGGAUCACCCAUGUGGUAUUUAGAU | – | – | 348 nM | 506 nM |
| UCCUUCUGUUGAGGAUAUGUAAGACAGCGGCCGCUAUGGCAGCACGCUGAUACAGAAGGCAACAUGAGGAUCACCCAUGUUCAA | – | – | 18.9 nM | 146 nM |
| ACGGCAAUCACAGGAUAUGGUUACAUGAGGAUCACCCAUGUCAAGGGUCUAAUUAGGUAUAACUACCAGAAGGGUGAAGGCCUA | – | – | 74.4 nM | 105 nM |
| ACGUUUUUUGAGGAUAUGCGACGUUUUUUCGUCGUAGAAGGCGAUACAUGAGGAUCACCCAUGUUUAUGGGCAU | – | – | 126 nM | 174 nM |
| GGACGGUUAGUUAGGAUAUGCUCUACCUCGGUAGAGCAGAAGGGACAUGAGGAUCACCCAUGUGAAAACUGUUC | – | – | 19.4 nM | 21.3 nM |
| CAGCAUCAUGUAGGAUAUGCGUGGCGAAGCUAUGCAGAAGGACAUGAGGAUCACCCAUGUCUUACCUAGCGUACUAGGUUGCUG | – | – | 7.3 nM | 16.6 nM |
| AUUAUUAUAUUAUACAUGAGGAUCACCCAUGUUAUAAGUCAUGAGGAUAUGGUUAUGUAGAUUUGCCAGAAGGCAUUUAACUUA | 14.9 nM | 9.91 nM | – | – |
| UGGACCAGUACAGGAUAUGGUGACGCACAUGAGGAUCACCCAUGUCCGCAGCGUGCUCAGCACGCCCAGAAGGGUACUGAUUCG | 718 nM | 76.4 nM | – | – |
| CUUUUGUGAGGAUAUUAGUAGUAAUUAAAUAAAAUUACUACUGAGAAGGCACAUGAGGAUCACCCAUGUUCCUC | – | – | 33.9 nM | 158 nM |
| GCUAGUAUUGCAGGAUAUUGUGUUUAAGGAUGGCAAGAAGGGCAUUACAUGAGGAUCACCCAUGUUUUCCGUAGUCAUACUAGC | – | – | 7.34 nM | 7.28 nM |
| AAACGACGUCAGAAGGCCGAUGGAUUUGACCACGGAGGAUAUGACAUGAGGAUCACCCAUGUGGUGCUUCUAACCCGCUGGGCC | – | – | 501 nM | 69.7 nM |
| AGGGCUGCUCAGGAUAUCCGUAAAAGCCGAGAAGGAGAAGGGAGCACAUGAGGAUCACCCAUGUGAUCCGAAAA | – | – | 21.6 nM | 44 nM |
| UCUUGUGUUGAGGAUAUGCGCCGGCUCGCUGGCGCAGAAGGCGGCACAUGAGGAUCACCCAUGUCAGUUCGCGU | – | – | 326 nM | 78 nM |
| UGACAUAUAUAGAAGGGUAUGUGGGAAUUACAUGAGGAUCACCCAUGUUUUAUAGGAUAUGUAUAUAGUUUUUAAUCAAGUUUA | – | – | 35.1 nM | 26.9 nM |
| AGUGUCAUCGAGAAGGCCUCAACAUGAGGAUCACCCAUGUUGGAAUAUGGGAGGAUAUCGAUGAUACAGCUACGUUUCGUAGCA | 10.2 nM | 5.04 nM | – | – |
| AUUUUAUAAUAGAAGGAGGACUUCAUGAGGAUCACCCAUGUGUUAGUACUUAGGAUAUGUAAUAACAUGAGGAUCACCCAUGUC | 38.3 nM | 43.3 nM | – | – |
| AGCACGAAAGUGCAACGAUGUACGAGAAGGACAUGAGGAUCACCCAUGUCGCUGUAACAGCAAAUGUAGGAUAUCGUACAUCGA | – | – | 5.14 nM | 5.7 nM |
